Here are results for 48 sequences from the EternaBench riboswitch data.

The subject of the data set is MS2 coat protein. Briefly: apparent Kd, MS2 coat protein; higher = weaker binding; RNA-MaP array; FMN 200 µM where present. The method in brief:
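Designs on Illumina sequencing-chip clusters, transcribed by stalled E. coli RNA polymerase, were exposed to SNAP-549-labelled MS2 coat protein in doubling steps from 0.7 or 1.5 nM up to 3 µM, without and then with constant ligand. The buffer held 100 mM Tris-HCl pH 7.5, 80 mM KCl, 4 mM MgCl2, BSA, DTT, yeast tRNA and Tween-20. Apparent Kd values are medians of filtered per-cluster binding-curve fits to green signal normalised to red-channel RNA signal and control-cluster median Fmax.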

Setting [1] is: designed as: OFF switch for flavin mononucleotide, no ligand.
[2] abbreviates: ligand present: flavin mononucleotide, designed as: OFF switch for flavin mononucleotide.
Where [3] appears, read: designed as: ON switch for flavin mononucleotide, no ligand.
Where [4] appears, read: ligand present: flavin mononucleotide, designed as: ON switch for flavin mononucleotide.

One may read the apparent Kd as a dissociation constant that holds for the conditions of the assay. On to “GCAUACUAAGGAUAUACAUGAGGAUCACCCAUGUUGCCAAAUGGCAGCAUCACCUGGAGUAGAAGGUAGAUGUA”, for which the “apparent Kd” value was 0.035 µM under setting [1] and 0.0333 µM under setting [2].
For “CUGGUGUGAGGAUAUCAGGACACGCCCGAGGGCGUGUCAAAUGAGAAGGCACAUGAGGAUCACCCAUGUGGGAC”, in that order: 0.0423 µM and 0.0996 µM.
For the sequence “UUUGGGUGGCUGGAGGAUAUCCUGGUUGUUACAUGAGGAUCACCCAUGUGCCGCGCGGUUCGCGAGGAGAAGGCUGGCGGCCGUU”, the “apparent Kd” value under setting [3] is 0.147 µM and the “apparent Kd” value under setting [4] was 0.0336 µM.
For “CUCCGGCAAGGAUAUGCGUCUUCUCCCAUGAAACAAAAUAAACAUGAGGAUCACCCAUGUAGAAGGUGCAGGAC”, the “apparent Kd” value was determined as 0.0331 µM under setting [1] and 0.0286 µM under setting [2].
As for “CCUCUGUCCGAGGAUAUGAGGUUAACGUGACCGUCAGAAGGCGGAACAUGAGGAUCACCCAUGUUUUGCGCAUG”, the “apparent Kd” value reads like this: under setting [1], 0.0442 µM; under setting [2], 0.068 µM.
Turning to “GGCUGACAUGUAGGAUAUCUGCACGUGUAGUGCAGAGAAGGACAUGAGGAUCACCCAUGUAUAGCGACUUCGGUCGCAACAGCC”, the “apparent Kd” value by setting is: under setting [1], 0.0492 µM; under setting [2], 0.159 µM.
Take “GUAGUUAGUAAAGGAUAUUAGUGUGUGUAAUAUUGAGAAGGUUACAUGAGGAUCACCCAUGUGAUCAAUCACUGUUAAGGUUGC”: the “apparent Kd” value stood at 0.0066 µM under setting [1] and 0.00642 µM under setting [2].
Regarding “UCUUAUUGCAAGGAUAUGCAAUUUAUUUUUUAUGCAGAAGGUGCAACAUGAGGAUCACCCAUGUUUCCGGGCAU”, the “apparent Kd” value reads like this: under setting [1], 0.0138 µM; under setting [2], 0.0186 µM.
On the same counts, the results for “GGUACUCAAAGAGUACCAAUACGAACAUGAGGAUCACCCAUGUAGGAUAUGAAAACGCCGGAGUAGCAGAAGGACAUGUGCCUA” are 0.0114 µM and 0.0111 µM.
On the same counts, the results for “UUAUUAUAUGUAGGAUAUGCAUAUUAUUAUUAUGCAGAAGGACAUGAGGAUCACCCAUGUAUAUUAUUAUUAUAUAUUAUAUAU” are 0.0301 µM and 0.0537 µM.
Take “AUUAUUUACAUAGGAUAUUGUUACAUGAGGAUCACCCAUGUUAUUUGGGAAUUAGGAAUAUUUUACAAGAAGGAUGUUGUUACA”: the “apparent Kd” value runs as follows: under setting [3], 0.0874 µM; under setting [4], 0.067 µM.
Consider “GGGAUACACCAGAAGGACAUGAGGAUCACCCAUGUAGGAUAUGGGUACGCCGACAUUGGUCUGCUCUCGGUAGACUUUCCCGAU”, for which the “apparent Kd” value was determined as 0.203 µM under setting [3] and 0.0396 µM under setting [4].
In the case of “UUAAAUCAUGUAGGAUAUGCAUGGCGAAGCUACGCAGAAGGACAUGAGGAUCACCCAUGUGCUAGCUACCGGAUACGGUGGCAA”, the “apparent Kd” value reads like this: under setting [1], 0.0607 µM; under setting [2], 0.264 µM.
Take “ACGAACCUAGGAUAUACAUGAGGAUCACCCAUGUACUACUAUCCAUGAAUGACCCUCGGUAGAAGGAGGAUCAA”: the “apparent Kd” value was 0.0181 µM under setting [1] and 0.0215 µM under setting [2].
With “AACAUGGUACAGAAGGGCAAUUUAUUUAAUUAUUAUUUAGAACAGCAUUGCAGGAUAUGUUUAACAUGAGGAUCACCCAUGUAC”, the “apparent Kd” value under setting [3] is 0.0704 µM and the “apparent Kd” value under setting [4] is 0.0138 µM.
On to “UGCAUGUAUGAGAAGGCUAAUUUGGACAUUAUUUAUGAUGAUGUUUAGGUUAGAGGAUAUUGGGACAUGAGGAUCACCCAUGUA”, for which the “apparent Kd” value came out at 0.0215 µM under setting [1] and 0.018 µM under setting [2].
With “CCAGCAACAUGAGGAUCACCCAUGUAGGAUAUCGCUAUUGUAAUCAUGAAACAUGAUUACAAUAGCGAGAAGGACAUAUGCUGG”, the “apparent Kd” value was found to be 0.00631 µM under setting [1] and 0.0101 µM under setting [2].
Consider “UUUUUGUGAGGAUAUCAGUAGUAAAAAAAUAAAAUUACUACUGAGAAGGCACAUGAGGAUCACCCAUGUUUUUU”, for which the “apparent Kd” value reads like this: under setting [1], 0.0417 µM; under setting [2], 0.0965 µM.
For the sequence “ACAAUGUGGUAAGGAUAUCCAAUGGCAUCCCUAGGAGAAGGUAUCACAUGAGGAUCACCCAUGUGAAGGAUGGGUUAUCGCAAA”, the “apparent Kd” value runs as follows: under setting [1], 0.223 µM; under setting [2], 0.121 µM.
On to “UGGAUGGUAUGAGGAUAUGCGCGCGAAACGCGCGCAGAAGGCGUGUCAAUAGACAUGAGGAUCACCCAUGUAUUAUCCAUCCAA”, for which the “apparent Kd” value under setting [3] came out at 0.13 µM and the “apparent Kd” value under setting [4] was determined as 0.0123 µM.
As to “CAGUCUACAGGAUAUACAUGAGGAUCACCCAUGUAAAUUCACUUUCGAUAGUCUACAUGUAGAAGGGUAGACUG”, the “apparent Kd” value is 0.0155 µM under setting [1] and 0.0186 µM under setting [2].
On to “AAAAGACAUGAGGAUCACCCAUGUGAAAACGUAGGAGGAUAUGUCUGGAAAACAUGCUGGACAGAAGGCCUGUGUC”, for which the “apparent Kd” value stood at 0.0401 µM under setting [3] and 0.0221 µM under setting [4].
On to “AAGGUACGAGGAUAUACAUAGAUACAGACACAUGUUCAAGUACAUGAGGAUCACCCAUGUAGAAGGCGUAUAUA”, for which the “apparent Kd” value under setting [1] came to 0.0387 µM and the “apparent Kd” value under setting [2] is 0.16 µM.
On to “CUAUUGCUAACAGGAUAUAUGAGUCCUACAUGAGGAUCACCCAUGUAGGUGAUCAGCCGUGAUUAGUAGAAGGGUUAGCAAUAG”, for which the “apparent Kd” value is, setting by setting: under setting [3], 0.0123 µM; under setting [4], 0.00691 µM.
For the sequence “AUAGUGGUUUUCUGGAUGUUGAACAUGAGGAUCACCCAUGUAGAGGAUAUCCACGGAAAUCCGUAGGAGAAGGCUGGUGGAAAA”, the “apparent Kd” value is 0.0156 µM under setting [1] and 0.0267 µM under setting [2].
For the sequence “GGCUGGCAGCUAGGAUAUGGGCGAUCACAUGAGGAUCACCCAUGUCAACAUCAAAACAAGAUUAACCAGAAGGAGCCGCGGGUU”, the “apparent Kd” value is, setting by setting: under setting [3], 0.0184 µM; under setting [4], 0.0767 µM.
As to “AAAAAGUGAGGAUAUACAUGAGGAUCACCCAUGUUAAAAAAGGAAAAAAAAAAAAAAUGUAGAAGGCGCAAAAA”, the “apparent Kd” value was found to be 0.0453 µM under setting [1] and 0.044 µM under setting [2].
With “GGAUGACAAAGUCAUCCAAAUCGAACAUGAGGAUCACCCAUGUAGGAUAUGGUACUCAAAGAGUACCAGAAGGACAUGUGCUUU”, the “apparent Kd” value by setting is: under setting [1], 0.04 µM; under setting [2], 0.191 µM.
As for “UGGUUGUCAGGAUAUACGUUUUUUAACUUUUGUUUUAUAUUGUAGAAGGGACAUGAGGAUCACCCAUGUUACGU”, the “apparent Kd” value stood at 0.0252 µM under setting [1] and 0.0271 µM under setting [2].
Turning to “AAUAAUGAUAAGGAUAUCACUAGCCUCGGCUAGUGAGAAGGUAUCACAUGAGGAUCACCCAUGUGUUCCAAUAA”, the “apparent Kd” value was 0.0161 µM under setting [1] and 0.0403 µM under setting [2].
On the same counts, the results for “UGCAUGUGAGGAUAUGUGUACUGUUUUUUGUUUAGAUGUACACAGAAGGCACAUGAGGAUCACCCAUGUAGUAC” are 0.0958 µM and 0.0224 µM.
Regarding “ACCAUUUACUAAUUGUCUAUACAUGAGGAUCACCCAUGUUAUGAGGAUAUCGUCGUGAAACACGACGAGAAGGCAUAGCAUUCG”, the “apparent Kd” value is, setting by setting: under setting [1], 0.0672 µM; under setting [2], 0.229 µM.
As to “UCAUUUCUGUAAGGAUAUUAAUUCAUGACGAUACAUGAGGAUCACCCAUGUUAAGAAGGUACAAAUACAAAUAAUGCAUUGUUC”, the “apparent Kd” value reads like this: under setting [1], 0.0118 µM; under setting [2], 0.0106 µM.
As to “AACUCACAUGAGGAUCACCCAUGUGAGGAUAUGGUUUCGCUGGCCGUAGCCAGUGGAACCAGAAGGCGCAUGAU”, the “apparent Kd” value reads like this: under setting [1], 0.0201 µM; under setting [2], 0.02 µM.
Take “UUAAUGUGAGGAUAUCAGGUGUGCUAGCGUACUGGUACAUCUGAGAAGGCACAUGAGGAUCACCCAUGUUCCUG”: the “apparent Kd” value reads like this: under setting [1], 0.0221 µM; under setting [2], 0.0776 µM.
On the same counts, the results for “UUAGAAAUGUUAGGAUAUUAAUAUUUUUUUAGUAUGAUCUACAUGAGGAUCACCCAUGUUAAAAUUAAGAAGGAACAUUUUAUU” are 0.0697 µM and 0.0569 µM.
As to “ACUUUAUUUGAGAAGGUGAAGUGGAAACAUGAGGAUCACCCAUGUAUUAGGAAGCCUAAUUUUAUCAAGGAUAUCAAAUAAAGA”, the “apparent Kd” value reads like this: under setting [3], 0.00793 µM; under setting [4], 0.00804 µM.
For the sequence “UGACCCAUGACAUGAGAUGACAUGAGGAUCACCCAUGUUUACAAGGAUAUGUUGAUGAAACAUCAACAGAAGGUGUAAUGGGCU”, the “apparent Kd” value reads like this: under setting [1], 0.0298 µM; under setting [2], 0.158 µM.
As for “CAAUGGGCGGUAGGAUAUCCGGUGUUUGGCAAAGGAGAAGGACUCACCAUACAUGAGGAUCACCCAUGUGAAGCGGGUCCUCAA”, the “apparent Kd” value is, setting by setting: under setting [1], 0.00848 µM; under setting [2], 0.0101 µM.
For “CGCAUGUAAGGAUAUUAGUAGUAGUCAGAAUAGACUAUUACUGAGAAGGUACAUGAGGAUCACCCAUGUUAGCG”, the “apparent Kd” value runs as follows: under setting [1], 0.117 µM; under setting [2], 0.592 µM.
On the same counts, the results for “AACUGACAUGAGGAUCACCCAUGUCAGGAUAUGACUUGAUAGAAAAUAAAAUAUCAUGUCAGAAGGGACAUGGA” are 0.0238 µM and 0.0333 µM.
For the sequence “AUUGGGACAUGAGGAUCACCCAUGUACGCAGUGGGUAGAUCACAGGAUAUGCGAAGUGUGUGAGAGCAGAAGGGUGAGUACUUA”, the “apparent Kd” value under setting [3] is 0.343 µM and the “apparent Kd” value under setting [4] worked out at 0.0595 µM.
Turning to “GCGAAUAUGGGUUAGGAUAUGCGCGCAUGUACAUGAGGAUCACCCAUGUUUACGGGCGCCUUUGAGCAGAAGGAGCUAAUCAACGC”, the “apparent Kd” value under setting [3] was 0.0365 µM and the “apparent Kd” value under setting [4] worked out at 0.0276 µM.
“UAUAUACAUGAGGAUCACCCAUGUCAGGAUAUGCGCCGAUUAUAUACAUAAGAUCGGUGCAGAAGGGACACUAA”: the “apparent Kd” value amounted to 0.0355 µM under setting [1] and 0.0672 µM under setting [2].
With “AAGAAGUCAGGAUAUGCUGCUCGUCACUUGCGUGAUGAGUAGCAGAAGGGACAUGAGGAUCACCCAUGUAAAGU”, the “apparent Kd” value under setting [1] came out at 0.0516 µM and the “apparent Kd” value under setting [2] is 0.0797 µM.
With “GGACGUCGCAUAAACAUGAGGAUCACCCAUGUAACUAGACAUGAGGAUAUGGAUCCUAAUUGGAUCCAGAAGGUAUGGACGUCC”, the “apparent Kd” value is, setting by setting: under setting [3], 0.298 µM; under setting [4], 0.2 µM.
As to “GUGUACAGAGGAUAUACAUGAGCUAGGAAACUAGCAACUUCACAUGAGGAUCACCCAUGUAGAAGGCUGUACAC”, the “apparent Kd” value stood at 0.026 µM under setting [1] and 0.128 µM under setting [2].
Turning to “CCGGCCGCCGUGAGGAUAUGCCCGCGCGCCCGCGGGCAGAAGGCACAUGAGGAUCACCCAUGUCCCGCGGCACC”, the “apparent Kd” value by setting is: under setting [1], 0.0138 µM; under setting [2], 0.0157 µM.
